# In the library only some 8.8% were active in any assay of this set; here they are far more common.
# S1P1 ag pot: S1P1 agonists and agonism potentiators, primary screen, cell-based, primary and confirmation screens, CRE-bla reporter; Sphingosine 1-phosphate receptor 1 (Homo sapiens), P21453; S1P1 CRE-bla cells, forskolin, beta-lactamase FRET, potentiator mode; S1P1 agonist co-added at EC20, 2 nM; 100% = saturating reference agonist, 0% = basal; activation, % at 9.5 µM; 0.57% of 56,000 active;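 active = activation above a cutoff set at the mean activation of all tested compounds plus 3 SD, cut at about 54% in these data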;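 also: forskolin at 4 µM as EC80 and the EC20 agonist is SEW2871; 100% = SEW2871 at its EC100 plus forskolin at EC80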
# M1 antagonist: antagonists of rat M1 muscarinic receptor; Muscarinic acetylcholine receptor M1 (Rattus norvegicus), P08482; CHO-M1 cells, Fluo-4 calcium, ACh EC80 antagonist mode; hits give low values; B-score at 10 µM; 3.4% of 64,000 active; AID 628, 2007;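 active = calcium fluorescence response, raw or row-and-column corrected B-score, differing from the plate sample mean either way at a set confidence level, mostly lower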
# RORa activator: activators of orphan receptor RORA, primary screen, cell-based, luminescence. CHO-K1 Gal4-RORA LBD luciferase reporter; percent increase over mock-subtracted basal signal. activation, % at 10 µM. 1.5% of 65,000 active. Nuclear receptor ROR-alpha (Homo sapiens), P35398. AID 560, 2006;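 active = activation above the mean of all tested compounds plus 3 SD, cut at about 49% in these data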;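 also: 0% = DMSO-treated RORA cells and 100% = added signal equal to DMSO minus mock-transfected cells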
# M1 ag: M1 muscarinic receptor agonists, primary screen, CHO-M1 cells, Fluo-4 calcium, agonist mode; Muscarinic acetylcholine receptor M1; Fluo-4 calcium fluorescence; hits give high values; B-score at 10 µM; 3% of 64,000 active;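 active = fluorescence rise, raw or as B-score row- and column-corrected plate score, outside the 99.7% band of its plate's samples, either direction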
# SF1 activator: activators of human SF-1, primary screen, cell-based, CHO-K1, Gal4-SF-1 LBD, luciferase luminescence | Steroidogenic factor 1 (Homo sapiens), Q13285 | CHO-K1 Gal4-SF-1 LBD luciferase reporter; % increase over DMSO SF-1-specific signal | activation, % at 10 µM | 1.9% of 65,000 active;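 active = activation above the mean activation of all tested compounds plus 3 SD, cut at about 50% in these data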
#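 Material: Gal4–SF-1 LBD one-hybrid luciferase reporter in CHO-K1 cells | Amount: 4,000 cells per well | Compound dosing: 10 µM single point, 1% DMSO | Schedule: 20 h compound treatment, 37 °C | Measured by: SteadyLite luciferase luminescence | Evaluation: Percent activation versus DMSO | Control set: DMSO-treated SF-1-transfected cells as negative, DMSO-treated mock-transfected cells lacking SF-1 as background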
# S1P3 agonist: human S1P3 receptor agonists, primary screen, cell-based, primary and confirmation, NFAT-BLA reporter; S1P3 NFAT-BLA reporter cells, agonism, FRET ratio; relative to 1 µM S1P, basal subtracted; activation, % at 4.5 µM; 0.1% of 60,000 active; AID 373, 2006;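 active = activation above the screen-wide mean plus 3 SD, cut at about 4.5% in these data, passing the limit was not always enough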
# Target sequence (Q99500 whole entry, looked up): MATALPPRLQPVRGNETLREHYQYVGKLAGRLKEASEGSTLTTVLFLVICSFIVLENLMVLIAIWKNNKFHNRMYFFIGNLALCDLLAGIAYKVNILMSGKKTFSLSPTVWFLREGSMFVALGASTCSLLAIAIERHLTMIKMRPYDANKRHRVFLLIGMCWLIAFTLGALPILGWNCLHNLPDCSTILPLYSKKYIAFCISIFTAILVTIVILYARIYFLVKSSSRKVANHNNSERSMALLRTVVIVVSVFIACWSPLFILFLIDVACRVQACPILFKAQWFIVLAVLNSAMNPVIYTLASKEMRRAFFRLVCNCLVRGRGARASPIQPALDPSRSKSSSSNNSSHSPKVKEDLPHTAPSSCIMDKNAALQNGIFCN
#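 Assay system: stable CHO line with human S1P3, Gα16, NFAT-BLA reporter; Detection: FRET β-lactamase substrate fluorescence, excitation 405 nm, 460/535 nm emission ratio, background-subtracted; Read-out: percent activation versus median 1 µM S1P response, basal-subtracted, per plate; Incubation: cells plated overnight, compound 4 h 37 °C, substrate 2 h RT.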
# Active calls of the source: *; nt = no result shown.
SMILES,S1P1 ag pot,M1 antagonist,RORa activator,M1 ag,SF1 activator,S1P3 agonist
Cc1cc(Br)c2c(c1)=C(c1sc(N3CCCCCC3)nc1O)C(=O)N=2,-26.3,1.78,33.9,1.1,50.3*,0.4
CC1(C)CC(=O)C2=C(C1)OC1=C(C(=O)CC(C)(C)C1)C2c1ccc(O)cc1O,-43.1,-0.0248,-0.5,158*,-29.7,-1.9
CCOC(=O)c1cnc2cc3c(cn2c1=O)CCCC3,0.0,0.687,26.8,-0.174,86.5*,0.3
Cc1ccc(OCC(O)CN2CCN(CC(O)COc3ccc(C)cc3)CC2)cc1 (stereo not given),19.8,0.12,-7.4,0.0262,4.2,-1.4
Cc1cccc(-n2c(O)c(C=NCCCN3CCOCC3)c3ccccc3c2=O)c1,-11.3,-0.15,-11.3,-0.479,-6.3,-1.0
c1ccc(NC2=Nc3ccccc3CS2)cc1,1.5,0.0944,89.4*,0.619,24.1,-0.7
O=C(Nc1nccs1)c1ccc(S(=O)(=O)NCC2CCCCC2)cc1,53.0*,-0.102,-17.2,-1.43,-4.3,-1.0
CCc1cc2c(=O)c(-c3nc4ccccc4n3C)coc2c(CN2CCOCC2)c1O,-8.8,-0.627,-14.5,0.154,10.4,0.5
CC(C)(C)NC(=O)C(c1ccco1)N(C(=O)Cn1nnc(-c2ccc(F)cc2)n1)c1ccccc1F (stereo not given),-0.3,-0.155,15.2,-0.225,-7.5,-0.7
O=C(Nc1nc(-c2nc3ccccc3s2)cs1)C1CC1,0.6,0.205,51.0*,1.26,29.0,0.4
CCCCCCC(=O)c1c(C)[nH]c(C(=O)OCC)c1C,-30.9,-0.574,9.1,-0.434,52.8*,-1.5
CC(C)C(=O)Nc1ccc(NC(=O)c2ccccn2)cn1,nt,0.0966,51.0*,-0.539,40.7,nt
Brc1ccc(-c2nn3c(-c4ccncc4)nnc3s2)o1,-11.1,-3.14*,-5.6,0.918,0.6,0.2
Cc1cc(NC(=O)CS(=O)(=O)c2cn(Cc3ccccc3Cl)c3ccccc23)no1,nt,3.66*,2.1,0.0806,11.2,nt
CC(C)(C)C(=O)/C=C(\N)c1ccncc1,2.9,-0.653,-5.4,-0.207,1.6,-1.8
CCOC(=O)C1=C(C)NC(=O)NC1c1c(O)ccc2ccccc12 (stereo not given),-27.4,-1.31,17.7,-1.33,-8.5,-0.4
NC(=O)CNC1CC(=O)N(CCc2ccccc2)C1=O (stereo not given),nt,0.48,nt,0.121,nt,nt
CCCc1cc(=O)[nH]c(/N=C(\N)Nc2ccccc2)n1,nt,0.201,-17.2,-0.1,-16.6,-0.6
CCN=c1scc(-c2ccc3c(c2)NC(=O)CO3)n1N=C1CCCC1,63.5*,-0.264,-0.3,1.76,-47.2,-0.7
Cc1cc(OCC(=O)c2ccc(F)cc2)ccc1N1C(=O)CCC1=O,13.6,0.24,-2.0,0.875,-1.0,-0.2
COc1ccc2c(c1OC)C(=O)N1c3ccccc3COC21 (stereo not given),1.9,0.206,81.9*,0.0987,51.1*,-0.7
CC(C)NC(=O)CSc1nc2ccccc2n1-c1ccccc1,-232.7,0.945*,-15.4,0.255,10.6,-0.1
CC1(C)C(c2ccccc2)=[N+]([O-])CN1O,5.5,-0.703,-13.5,0.0329,-10.6,-0.7
CCC(=O)c1ccc(OCC(O)CN2CCN(S(=O)(=O)N3CCCCC3)CC2)cc1 (stereo not given),nt,0.285,-7.4,-0.921,5.7,6.1
CCSc1nnc(NC(=O)c2ccccc2)s1,nt,0.165,65.5*,0.0459,49.4,-0.4
SMILES,S1P1 ag pot,M1 antagonist,RORa activator,M1 ag,SF1 activator,S1P3 agonist
COC(=O)CS(=O)(=O)c1nnc([C@H](Cc2ccccc2)NC(=O)OC(C)(C)C)o1,55.6*,0.429,-3.4,0.796,-17.5,-1.4
CC(=O)N(CN1C(=O)c2ccccc2C1=O)c1ccccc1,4.8,-0.892,12.9,1.05,-5.2,0.6
O=C(CC(=O)c1ccccc1)Nc1ccc2c(c1)OCCO2,-9.4,-0.00799,10.3,0.351,60.8*,-0.3
Cc1ccc(C)c(N2CCN(C(=O)c3cc(S(=O)(=O)N4CCOCC4)ccc3F)CC2)c1,-8.0,-0.261,-14.2,-0.358,-6.5,0.7
CCc1nnc(NC(=O)CSc2nc3c(cc2C#N)CCCC3)s1,nt,0.449,48.4,-0.21,78.5*,-0.3
CCOC(=O)N1CCN(S(=O)(=O)c2ccc(C(=O)Nc3sc4c(c3C#N)CCC4)cc2)CC1,-8.1,0.0537,-2.9,-0.512,74.5*,-1.0
COc1ccc(C(O)P(=O)(O)CCc2ccccc2)cc1 (stereo not given),-13.9,-0.000474,52.3*,-0.0884,-7.8,-1.3
CCOC(=O)Cn1c(C)nc2ccccc21,nt,0.326,-13.4,-0.107,5.5,-0.6
CCCCn1c(O)c(C(CC)=Nc2ccc3c(c2)CCC3)c(=O)[nH]c1=O,-8.4,0.134,-19.6,0.384,-0.4,-0.6
O=c1cc(Nc2ccc3c(c2)OCCO3)[nH]c(=O)n1-c1ccc(Cl)cc1,-10.1,0.371,50.0*,0.492,40.1,-0.9
CC1(C)Nc2ccccc2N(CCC(=O)N2CCOCC2)C1=O,nt,0.285,7.1,-0.791,3.0,0.2
Cn1nc(-c2ccc(C(=O)Nc3cccnc3)cc2)c2ccccc2c1=O,-22.9,0.033,-11.1,0.457,3.1,-0.5
O=C(CS(=O)(=O)c1ccccc1)c1ccc2c(c1)OCCO2,11.6,-1.7,34.9,-1.28,51.5*,-1.4
CSc1cccc(NC(=O)Nc2ccccc2)c1,11.1,-0.045,63.4*,-0.39,50.1*,-1.8
CC(=O)Nc1ccc(Nc2ncnc3c2cnn3-c2ccccc2)cc1,-12.2,-0.0457,55.1*,-0.00752,32.9,-1.6
CC(C)NC(=O)NC(=O)COc1ncnc2sccc12,nt,0.00629,10.4,-0.785,-3.9,nt
Cc1ccccc1OCCCC(=O)Nc1ccc(N2CCOCC2)cc1,-0.7,-0.272,1.1,-0.087,14.2,-0.7
COc1ccccc1OCCn1cc(C(=O)c2ccco2)c2ccccc21,3.1,-0.458,-23.2,4.58*,-20.6,-0.3
O=C(Nc1nccs1)c1ccc(COc2ccccc2Br)o1,25.4,-0.31,20.7,-0.343,60.2*,-0.2
CC(C)OC(=O)CC(=O)c1sc2nc3c(cc2c1N)CN(C)CC3,17.2,0.0553,-1.7,7.33*,10.4,-0.4
Cn1c(-c2ccc(Br)o2)nc2cc(Br)ccc21,1.6,0.479,39.3,0.588,89.2*,-0.9
CC(C)c1ccc(NC(=O)CSc2nc3c(c(=O)[nH]2)CCC3)cc1,5.0,0.0356,-2.1,-0.283,-8.3,-0.9
O=c1cc(C(F)(F)F)c2sc(N3CCCCC3)nc2[nH]1,-10.2,-1.81,-3.5,-0.00241,-11.2,0.3

# Compound activity as filed in PubChem BioAssay.
